S100A4 inh HTS – inhibitors of human S100A4 binding to myosin IIA peptide. AID 652163. P26447. S100A4/TAMRA-MyoIIA peptide fluorescence polarization. actives 0.14% (n = 360,000). inhibition, % at 10.7 µM;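 active = mean inhibition of at least 70% across replicates, with every replicate also reaching that level; inconclusive = mean inhibition reaches 70% but some replicates fall short; inactive = mean inhibition below 70%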
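Test system – S100A4 monomer (human) · Compound – single-point compound testing · Schedule – 5 min incubation before reading · Probe or stimulus – TAMRA-labelled myosin IIA heavy-chain peptide probe, 5 nM · Benchmarks – neutral control DMSO, positive control TFP · Medium – Calcium-containing HEPES buffer, pH 7.2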
DENV2 CPE rescue – DENV2-induced cell death inhibition | CPE inhibition, % at 9.99 µM | DENV2-infected cells, cytopathic effect rescue, plate reader | actives 1.7% (n = 350,000); in the data active = CPE inhibition above about 20%, passing the limit was not always enough; inconclusive = no clear call, values can overlap the other calls; tested in BHK-21 cells;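 note: 0% = median of neutral control wells and 100% = median of positive control wells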
Xi reactivation – activators of X-chromosome reactivation in mouse fibroblasts; XiGFP mouse fibroblasts, % GFP-positive cells imaging, 3 d; cells co-treated with 5-aza-dC sensitizer; scaled so ellipticine positive control = 100%; activation, % at 7.58 µM; actives 0.055% (n = 360,000); AID 743238;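 active = mean normalized replicate activation at least 10% and every replicate at or above 10%; inconclusive = only one of the two criteria met; inactive = mean below 10% and not all replicates reach 10%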;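 note: 0% = median of on-plate neutral control wells and 100% = ellipticine 6 µM median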
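Assay system: SV40-immortalized XiGFP fibroblast cells, line 68-5-11; buffer or medium: DMEM plus 5-aza-dC sensitizer; compound: one concentration, pinned; timing: compounds 3 days, fix/stain 15 min at room temperature; benchmarks: positive control ellipticine, 6 µM final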
E-selectin induc – E-selectin induction on HUVECs; HUVEC E-selectin immunofluorescence imaging; normalized: neutral wells 0, TNF-alpha wells 100; activation, % at 7.58 µM; actives 0.37% (n = 260,000);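 active = mean E-selectin-positive cell signal at least 10% of the positive control, reached in at least 60% of replicates, without over 20% cell loss; inconclusive = no rule given, readout overlaps actives, possibly toxicity-flagged; inactive = the rest, including those meeting only one limit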
Target sequence (P16581 whole entry, looked up): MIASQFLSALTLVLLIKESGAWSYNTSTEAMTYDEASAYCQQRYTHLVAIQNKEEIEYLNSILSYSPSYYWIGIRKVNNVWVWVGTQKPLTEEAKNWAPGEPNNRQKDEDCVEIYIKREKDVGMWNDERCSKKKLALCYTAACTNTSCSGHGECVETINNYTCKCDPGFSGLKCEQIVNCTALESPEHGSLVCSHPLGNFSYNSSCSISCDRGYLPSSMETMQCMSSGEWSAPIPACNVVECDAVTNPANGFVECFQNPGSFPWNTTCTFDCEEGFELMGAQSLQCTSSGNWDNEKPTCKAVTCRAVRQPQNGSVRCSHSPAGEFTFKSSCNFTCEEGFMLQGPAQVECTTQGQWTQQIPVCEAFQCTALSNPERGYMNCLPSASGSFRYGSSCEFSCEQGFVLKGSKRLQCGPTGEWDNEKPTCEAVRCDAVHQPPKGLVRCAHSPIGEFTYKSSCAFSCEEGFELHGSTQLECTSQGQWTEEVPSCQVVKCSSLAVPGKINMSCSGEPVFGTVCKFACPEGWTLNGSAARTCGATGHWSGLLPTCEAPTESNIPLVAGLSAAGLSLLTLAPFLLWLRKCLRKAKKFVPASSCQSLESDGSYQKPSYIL
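Read-out: % PE-positive cells | Test system: HUVEC | Doses: One compound dose added by pin transfer | Buffer or medium: EGM-2 over gelatin coat | Signal: Immunofluorescence imaging | Benchmarks: TNF-alpha, DMSO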
* = called active by the depositor; ? = inconclusive; . = no result given; ! = a repeat was not active. This is a sample that favours compounds with a hit; in the whole collection about 2% have one here.

SMILES | S100A4 inh HTS | DENV2 CPE rescue | Xi reactivation | E-selectin induc
CN1CCN(C2CCN(c3ccc(Nc4nnc(Cl)c(Nc5ccccc5S(C)(=O)=O)n4)c(OC(CF)CF)c3)CC2)CC1 | 0 | 37* | 1 | 1
CCC(=O)N1C[C@@H]2[C@H](c3ccccc31)[C@@H](CO)N2C(=O)CC | 73* | -6 | 0 | 1
CN1CCCCN2[C@@H](CO)[C@H](c3ccc(C#CC4(O)CCCC4)cc3)[C@@H]2C1 | -10 | 2 | 0 | 0
C[C@@H]1CCCCO[C@H](CN(C)C(=O)c2ccccc2)[C@@H](C)CN([C@@H](C)CO)C(=O)c2cc(NC(=O)CCC(F)(F)F)ccc2O1 | -2 | -3 | 0 | 1
C[C@H]1CN([C@@H](C)CO)C(=O)c2cc(NC(=O)CCC(F)(F)F)ccc2O[C@@H]1CN(C)S(C)(=O)=O | -6 | 21* | 0 | 2
CO[C@H]1CN(C)C(=O)c2ccc(NS(=O)(=O)c3cccc(F)c3)cc2OC[C@@H](C)N(Cc2cc(F)ccc2F)C[C@H]1C | -3 | 49* | 0 | 0
CN1C(=O)c2cc(NC(=O)c3ccc4c(c3)OCO4)ccc2OC[C@@H]2O[C@@H](CC(=O)O)CC[C@@H]21 | -7 | 0 | 0 | 0
CC(C)(C)NC(=S)N1CCC(C(=O)c2ccc(Cl)cc2)CC1 | 0 | 21* | 0 | .
Cc1noc(C)c1NC(=O)NCC[C@@H]1CC[C@@H](NC(=O)c2ccc(F)cc2)[C@@H](CO)O1 | -2 | -4 | 0 | 0
CCCC(=O)Nc1ccc(NC(=S)NC(=O)c2ccccc2[N+](=O)[O-])cc1 | 1 | 1 | 0 | .
Cc1ccc(/C=C2/C(=O)ON=C2c2ccccc2)o1 | -11 | 42* | 0 | .
N#CC1(NC(=O)CSc2nc3ccccc3o2)CCCCC1 | 2 | -8 | 0 | 0
CCCC(=O)Nc1ccc2c(c1)OC[C@H](C)N(Cc1ccc(-c3ccccn3)cc1)C[C@H](C)[C@H](OC)CN(C)C2=O | 0 | -7 | -1 | 0
C[C@@H]1CCCCO[C@@H](CN(C)S(=O)(=O)c2cn(C)cn2)[C@@H](C)CN([C@H](C)CO)C(=O)c2cc(NC(=O)Nc3ccc4c(c3)OCO4)ccc2O1 | -7 | 17 | 0 | 0
O=C1/C(=C/c2cccs2)SC(=S)N1c1cccc(O)c1 | -4 | -1 | 0 | 52*
O=C(CCc1nnc(Cc2c[nH]c3ccccc23)o1)NC1CCCC1 | -2 | 6 | 0 | 0
CCCCn1c(N)c(N(CCOC)C(=O)c2cc(=O)[nH]c3ccccc23)c(=O)[nH]c1=O | -3 | 73* | 0 | .
CCC(=O)N1[C@@H](CO)[C@@H](c2ccc(-c3ccccc3C)cc2)C12CN(C(C)=O)C2 | 2 | 60* | 1 | 0
CN(C(=O)c1cccc(NC(=O)Cc2ccc(NC(=O)C3CCN(C(=O)C4CC4)CC3)cc2)c1)C1CCCC1 | 3 | 47* | 0 | 0
CC(=NNC(=O)c1cccc(S(=O)(=O)N2CCCC2)c1)c1ccccc1 | -2 | 6 | 0 | .
COc1cccc(NC(=O)N2[C@@H]3CNC[C@H]2C3c2ccc(-c3cccc(OC)c3)cc2)c1 (stereo partly drawn) | 4 | -5 | 0 | 0
CCOc1ccc(N(CC(=O)NCc2ccc(OC)cc2)S(C)(=O)=O)cc1 | -10 | 1 | 0 | .
COc1cccc(/C=C/C(=O)OCC(=O)NC2CCCC2)c1 | -1 | -9 | 0 | .
C[C@H](CO)N1C[C@H](C)[C@H](CN(C)S(=O)(=O)c2ccc(Cl)cc2)Oc2ccc(NC(=O)NC3CCCCC3)cc2C1=O | -5 | 1 | 0 | 436*
C[C@@H]1CN([C@@H](C)CO)C(=O)c2cccc(NS(=O)(=O)c3cn(C)cn3)c2O[C@@H]1CN(C)S(=O)(=O)c1cn(C)cn1 | -2 | 27* | 0 | 1
SMILES | S100A4 inh HTS | DENV2 CPE rescue | Xi reactivation | E-selectin induc
CN(C)CC(=O)NC[C@H]1N[C@@H](CO)[C@H]1c1ccc(-c2cccc(C#N)c2)cc1 | 12 | 25* | 1 | 0
C[C@@H]1CN([C@@H](C)CO)C(=O)Cc2cc(NC(=O)Nc3ccc(F)cc3)ccc2O[C@H]1CN(C)C | -4 | 13 | 0 | .
COc1ccc(C2=CC(=O)C[C@H](c3ccc(F)cc3)C2)c(F)c1F | 0 | -4 | 0 | 6
Cc1ccc(S(=O)(=O)Nc2ccc3c(c2)C(=O)N([C@H](C)CO)C[C@@H](C)[C@H](CN(C)Cc2ccc(-c4ccccc4)cc2)O3)cc1 | -4 | 2 | 0 | 157*
O=C(NCc1ccccc1)c1cc(C2CCCCN2C(=O)c2ccc(Cl)cc2)on1 (stereo not drawn) | -2 | 6 | 0 | 0
CC(C)(C)CCN1CCC(CN2CCNC2=S)CC1 | 0 | . | 0 | 0
C[C@H]1CCCCO[C@H](CN(C)S(=O)(=O)c2cn(C)cn2)[C@@H](C)CN([C@@H](C)CO)C(=O)c2cc(NS(=O)(=O)c3cccs3)ccc2O1 | -61 | 1 | 0 | 0
O=C(Nc1ccccc1)c1ccccc1CSc1ccccc1 | 0 | 44* | -1 | 0
Cc1ccc(S(=O)(=O)N(C)C[C@H]2OCCCC[C@@H](C)Oc3ccc(NC(=O)Nc4ccc(C(F)(F)F)cc4)cc3C(=O)N([C@@H](C)CO)C[C@H]2C)cc1 | 8 | 24* | 0 | .
CC(=O)NC[C@H]1[C@H](c2ccc(-c3ccccc3F)cc2)[C@H](CO)N1C(=O)C1CC1 | -10 | 53* | 0 | 0
Cc1c(C)n(CCCN(C)C)c2ncnc(Nc3ccccc3)c12 | -4 | -1 | 0 | 0
COCCCNc1c2c3c(cccc3[nH]c1=O)C(=O)c1ccccc1-2 | 127* | -17 | 7 | ?
CC1COCC(C)N1C(=O)c1cccnc1 (stereo not drawn) | -1 | 18 | 0 | .
Cc1ccc(C(=O)NCc2ccccn2)cc1NC1=NC2CS(=O)(=O)CC2S1 (stereo not drawn) | -2 | -7 | 22* | 2
CCN(CC)c1ccc(/C=N/NS(=O)(=O)c2ccc(CNC(C)=O)cc2)cc1 | -9 | -4 | 0 | .
Cc1ccc(CNC(=O)c2cc(-c3ccccc3)n(Cc3cc(C)no3)n2)cc1 | 0 | 5 | 0 | 0
CCCN1C[C@H](C)[C@H](OC)CN(C)C(=O)c2cc(NC(=O)NC3CCCCC3)ccc2OC[C@@H]1C | 116* | 15 | 0 | 0
COc1ccc(-c2ccc(C3[C@H]4CNC[C@@H]3N4C(=O)Nc3cccc(OC)c3)cc2)cc1 (stereo partly drawn) | -14 | 0 | 0 | 0
COc1ccc(-c2nc(NC(=O)Cn3c(=O)oc4ccccc43)sc2C)cc1 | 2 | -2 | 0 | 39*
O=C(C1CCCC1)N1C[C@H]2[C@@H](c3ccccc31)[C@@H](CO)N2C(=O)c1ccccc1 | 5 | 51* | 0 | 0
CC(C)(C)C1CCC(=O)N(CCOc2ccccc2)CC1 (stereo not drawn) | 6 | 66* | 0 | 1
